Bioassay records (PubChem)
PRMT1 inh: inhibitors of human PRMT1. Q99873. recombinant PRMT1, activity-based probe fluorescence polarization. inhibition, % at 2.79 µM. 370,000 compounds, 1.3% hits;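 active means inhibition above about 21% made by adding two undisclosed values, limit read from the data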
Target sequence (Q99873 whole entry, looked up): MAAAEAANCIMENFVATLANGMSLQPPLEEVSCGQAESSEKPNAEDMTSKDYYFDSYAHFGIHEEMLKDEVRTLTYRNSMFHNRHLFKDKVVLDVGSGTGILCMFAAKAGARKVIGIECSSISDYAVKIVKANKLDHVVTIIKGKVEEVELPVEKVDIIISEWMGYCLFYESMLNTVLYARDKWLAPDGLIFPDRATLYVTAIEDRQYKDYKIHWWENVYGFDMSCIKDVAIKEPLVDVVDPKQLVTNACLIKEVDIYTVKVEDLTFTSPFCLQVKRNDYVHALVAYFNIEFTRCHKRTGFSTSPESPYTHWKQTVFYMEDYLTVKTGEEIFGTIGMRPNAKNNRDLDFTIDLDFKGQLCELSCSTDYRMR
GSTO1 counter: counter-screen for RBBP9 inhibitors: inhibitors of human GSTO1; recombinant GSTO1, activity-based probe fluorescence polarization; 300,000 compounds, 1.1% hits; inhibition, % at 5.96 µM; AID 1974; P78417;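 active means inhibition above the campaign mean inhibition plus 3 SD, cut at about 35% in these data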;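 further: 0% = GSTO1-1 with DMSO and 100% = wells lacking GSTO1-1 enzyme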
Target sequence (P78417 whole entry, looked up): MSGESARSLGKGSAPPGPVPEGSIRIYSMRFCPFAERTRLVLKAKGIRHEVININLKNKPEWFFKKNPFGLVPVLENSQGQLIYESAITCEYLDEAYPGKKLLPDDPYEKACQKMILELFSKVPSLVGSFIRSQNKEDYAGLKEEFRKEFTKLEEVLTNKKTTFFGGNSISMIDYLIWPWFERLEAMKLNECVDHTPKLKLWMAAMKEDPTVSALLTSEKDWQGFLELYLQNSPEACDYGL
E coli Lon inh: inhibitors of E. coli Lon protease; purified E. coli Lon protease, fluorescence polarization; 360,000 compounds, 0.42% hits; P0A9M0; inhibition, % at 7.94 µM; in the data active means inhibition above about 13%, passing the limit was not always enough;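 further: 0% = enzyme with probe and DMSO and 100% = no enzyme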
PAD4 inh: PAD4 (human) enzyme inhibition | recombinant PAD4, RCA probe fluorescence polarization | 330,000 compounds, 0.41% hits | Q9UM07 | inhibition, % at 6.36 µM | AID 485272;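 active means percent inhibition above a cutoff equal to the mean of all tested compounds plus 3 SD, cut at about 15% in these data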;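 further: 0% = PAD4 with RCA probe and DMSO and 100% = probe without PAD4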
TDP2 absorb: blocks human TDP2 phosphodiesterase activity; inhibition, % at 12.8 µM; AID 720702; recombinant TDP2, T5PNP hydrolysis, p-nitrophenol absorbance 415 nm; 370,000 compounds, 0.34% hits;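 active means inhibition above the mean of all tested compounds plus 3 SD, set per campaign, cut at about 25% in these data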;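 further: 0% = DMSO with enzyme and 100% = buffer with substrate but no TDP2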
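System – recombinant human TDP2 · Quantity – TDP2 enzyme at 120 nM final · Doses – single concentration, 12.8 µM nominal, with 1% DMSO · Incubation – 2 h at 37 °C · Measured by – epi absorbance of p-nitrophenol freed from T5PNP by hydrolysis · Read-out – % inhibition relative to enzyme-containing and enzyme-free wells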
PRMT1 inh conf: PRMT1 (human) inhibition, FP confirmation | inhibition, % at 2.79 µM | recombinant His-PRMT1, activity-based probe fluorescence polarization | shares compounds with PRMT1 inh | 3,300 compounds, 42% hits;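 active means mean inhibition across replicates above the hit cutoff derived for the earlier primary screen, cut at about 22% in these data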
Numbers without * were called inactive; / = not tested or not shown. Rows were chosen to be rich in hits. Some 2.5% of all compounds tested hit in one or more screens of this group.

SMILES	PRMT1 inh	GSTO1 counter	E coli Lon inh	PAD4 inh	TDP2 absorb	PRMT1 inh conf
CCOC(=O)c1[nH]c(=S)n(-c2ccccc2)c1C(=O)OCC	48*	/	13	/	-13	7
CCOc1ccc(C(=S)N2CCN(C)CC2)cc1	28*	3	-8	0	-6	33*
COc1ccccc1NC(=O)CSC1=NCCN1	31*	3	13	14	-2	21
O=C(Nc1cccc2ccccc12)c1ccc([N+](=O)[O-])s1	1	32	0	3	8	/
Cc1cc2c(=O)n(Cc3ccco3)c(SCC(=O)NCc3ccco3)nc2s1	58*	-11	9	-3	-4	18
CCOC(=S)SCC(=O)Nc1nc(C)c(C)s1	50*	12	-3	9	-2	39*
COc1ccc(CCNC(=O)c2cnn3c(C(F)F)cc(C)nc23)cc1OC	30*	3	-5	-1	10	0
O=C(CC(=O)c1cc(Cl)ccc1O)c1ccccc1	0	-8	-3	4	2	/
O=C(Nc1ccc2ccccc2c1)NC1CCCCN(Cc2cccc(Cl)c2)C1=O (centres undefined)	2	/	/	/	4	/
S=C(NCCNC(=S)Nc1ccccc1)Nc1ccccc1	0	8	-4	3	-3	/
C[C@@H]1CN([C@@H](C)CO)C(=O)CCCn2nncc2CO[C@H]1CN(C)Cc1cccc2c1OCCCO2	-1	/	-11	/	-2	/
COc1ccccc1NC(=O)CSc1nc2c(sc3ccccc32)c(=O)n1CCN(C)C	70*	11	-8	14	2	72*
Cc1ccc(C(=O)Nc2sc(C)c(C)c2C(=O)c2ccccc2)cc1	51*	6	-8	3	-4	3
COCCN=C1Sc2nc3c(C)cccc3cc2CN1Cc1ccco1	29*	-1	1	-1	-7	15
COC(=O)[C@@]1(Sc2ccc(C)cc2)CC(=O)N[C@@H]1c1ccco1	52*	/	3	/	-3	1
CCOc1ccc(-n2c(SCC(=O)Nc3ccc(S(=O)(=O)Nc4nccs4)cc3)nnc2-c2ccco2)cc1	6	/	/	/	-5	/
CCOC(=O)c1ccc(NC(=O)CSCc2ccco2)cc1	82*	3	-14	-1	-4	84*
Cc1cccc(-c2n[nH]c(=S)n2/N=C/C=C/c2ccco2)c1	46*	-4	-6	1	-7	11
CCN(CC)c1ccc(C2Nc3cccc4cccc(c34)N2)c(O)c1	2	30	-10	-4	5	/
C=CCn1c(Sc2ncc([N+](=O)[O-])s2)n[nH]c1=O	75*	8	5	0	2	61*
COCCNC(=O)C1CCCN(C(=O)c2oc3ccccc3c2C)CC1 (centres undefined)	46*	/	2	/	3	3
Cc1cccc2sc(N(CCCN(C)C)C(=O)c3ccc4ncsc4c3)nc12	29*	9	-2	8	1	11
Nc1c(C(=O)N2CCCC2)sc2nc(-c3ccccc3)ccc12	34*	2	-2	0	-11	5
Cc1sc(C(C2C(=O)CC(C)(C)CC2=O)C2C(=O)CC(C)(C)CC2=O)cc1[N+](=O)[O-]	26*	16	3	2	0	45*
Cc1ccc(CS(=O)(=O)Cc2ccc(C(=O)NCc3ccccn3)o2)cc1	34*	2	-3	1	0	8
SMILES	PRMT1 inh	GSTO1 counter	E coli Lon inh	PAD4 inh	TDP2 absorb	PRMT1 inh conf
COc1ccccc1-[n+]1c(C)cc(/C=C2\Sc3ccccc3N2C)cc1C	26*	6	-204	0	-2	-10
Cc1ccc(C2CC(c3ccccc3)=NN2C(=S)Nc2ccccc2)o1 (centres undefined)	51*	1	-3	-13	2	0
S=c1[nH]nc(COc2ccccc2)n1/N=C/c1ccncc1	-5	1	-3	-5	2	/
CCn1cc(C(=O)N[C@@H](CCSC)C(=O)NCCN2CCOCC2)c(=O)c2cc3c(cc21)OCO3	0	6	-9	2	-1	/
COC(=O)c1cc2c(c3c4cc(F)ccc4n(S(=O)(=O)c4ccc(C)cc4)c13)C(=O)N(Cc1ccc(N(C)C)cc1)C2	4	/	/	/	4	/
CCCCN(C(=O)c1cc(-c2ccc(F)cc2)nc2ccccc12)c1c(N)n(CCCC)c(=O)[nH]c1=O	4	/	0	/	0	/
O=c1c2ccccc2nc(SCc2nnc(-c3ccccc3Br)o2)n1Cc1ccco1	69*	-2	-2	6	12	58*
COc1ccc(NS(=O)(=O)c2cc(N)ccc2N2CCCCC2)cc1	-1	/	3	-5	4	/
O=C(O)c1[nH]c2ccccc2c1C=NCc1ccccc1Cl	0	11	-4	-6	6	/
CC(=O)N1CCc2cc(S(=O)(=O)NCCC(=O)NCc3ccc(Cl)cc3)ccc21	-3	/	/	/	-14	/
COc1ccc(-c2ccc3c(n2)CCCN3S(=O)(=O)c2ccc(OC)cc2)cc1	-6	/	/	/	-20	/
COC(=O)C1CN(C2CCCC2)CCS(=O)(=O)N1Cc1cn(Cc2ccccc2)nn1 (centres undefined)	0	/	/	/	2	/
CCc1noc(C)c1C(=O)OC(C)C(=O)Nc1cc([N+](=O)[O-])ccc1OC (centres undefined)	98*	-1	-6	3	0	-2
CCN(CC)c1ccc(/C=C(/C#N)c2nc3ccccc3[nH]2)c(OC(C)C)c1	41*	11	-479	-10	1	13
COc1ccc(-c2ccc(C(=O)C3CC3)cc2)cc1	2	-5	-3	-1	0	/
O=S1(=O)c2ccc(N3CCC[C@@H]3CO)cc2O[C@H]2CCN1C2	2	/	/	/	-6	/
N#Cc1c(-c2ccccc2)nc(SCC(=O)Nc2ccccc2)[nH]c1=O	2	-8	-5	0	-4	/
C(=N\N1CCOCC1)/c1cn(-c2ccccc2)nc1-c1ccccc1	96*	0	-11	-4	4	-2
COCCN=c1scc(-c2cccs2)n1/N=C/c1ccc(O)c(O)c1O	54*	17	8	-2	-5	27*
S=c1[nH]nc(-c2cccc(Cl)c2)n1/N=C/c1ccco1	/	5	/	2	/	/
COc1cccc(C(=O)NC2C(=O)N3C(C(=O)O)=C(COC(C)=O)CSC23)c1 (centres undefined)	29*	/	9	3	8	34*
CCC(=O)N(C)/C=C1\Sc2ccccc2C1=O	56*	-12	0	-1	-14	45*
Cc1ccc(C(=O)Nc2ncc3c(n2)CC(c2ccco2)CC3=O)cc1 (centres undefined)	33*	-5	-11	-2	0	4
COC(=O)C(CC(=O)c1ccc(Br)cc1)n1nc(C)cc1C (centres undefined)	77*	1	-5	-2	-3	7
O=C(COC(=O)c1ccc2ncsc2c1)NC(=O)c1ccccc1	27*	0	-3	4	11	2
COc1ccc(Cl)cc1-c1n[nH]c(=S)n1C1CCCCC1	13	-6	-5	2	-29	/
CN[C@H]1C[C@H]2c3[nH]c4c(-c5ccc6c(c5)OCO6)cccc4c3CCN2C[C@H]1[C@H](C)O	1	/	/	/	-4	/
